Source: PubChem
Rows were chosen to be rich in hits. Some 4.6% of all compounds tested hit in one or more screens of this group.
NALP3 yeast inh = blocks the NALP3 inflammasome reconstituted in yeast. inhibition, % at 10 µM. 0.39% of 330,000 active. AID 2825. Yeast reconstituted NLRP3/ASC/caspase-1, beta-gal luminescence, 24 h;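 active = inhibition of 50% or more; inactive = inhibition below 50%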;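 note: plate controls were induced DMSO wells for no effect and uninduced yeast grown without galactose for full effect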
NALP1 inh = inhibitors of NALP1 inflammasome in yeast; S. cerevisiae NALP1/ASC/caspase-1 growth, X-gal OD620, 72 h; inhibition, % at 10 µM; 0.61% of 280,000 active; AID 2071; in the data active = inhibition mostly above about 24%, no sharp cut-off; inactive = mostly below about 32%
Arrestin-AP2 inh = inhibitors of human beta-arrestin and AP2 interaction; 0.31% of 340,000 active; FITC-arrestin peptide / GST-AP2 beads, flow cytometry; AP2 beta2 appendage carries R879A mutation; inhibition, % at 10 µM; AID 504490;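 active = inhibition above a set limit, near 3 SD of compounds lacking own fluorescence, cut at about 54% in these data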;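 note: plate controls were DMSO wells for no effect and 5 µM unlabelled arrestin peptide for full effect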
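Material – AP2 appendage R879A on GSH beads · Buffer or medium – PBS with 0.05% Tween 20 and 0.1% BSA · Probe or stimulus – fluorescein-tagged arrestin peptide at 50 nM final · Incubation – compound with beads 12 min RT, then probe 1 h RT · Detection – high-throughput flow cytometry of beads, ex 488, em 535 nm · Evaluation – percent response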
ALR inh = human ALR oxidase inhibition via reduced H2O2; P55789; purified ALR, DTT oxidation, H2O2 HRP-luminol luminescence; inhibition, % (concentration not given with the values); 3.8% of 290,000 active;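 active = mean replicate inhibition above about 79%, with every replicate also reaching it, limit read from the data; inconclusive = only one of the two criteria met; inactive = mean below limit and not every replicate reaching it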
Target sequence (P55789 whole entry, looked up): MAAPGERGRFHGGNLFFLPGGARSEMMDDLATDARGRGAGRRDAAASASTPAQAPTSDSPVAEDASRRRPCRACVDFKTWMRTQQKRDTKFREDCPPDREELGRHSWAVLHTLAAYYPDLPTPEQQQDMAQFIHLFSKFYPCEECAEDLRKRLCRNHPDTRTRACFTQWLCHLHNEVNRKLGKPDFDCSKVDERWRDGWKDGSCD
PolyA inhibitor = yeast polyadenylation inhibition; S. cerevisiae SKY197-pL101 polyadenylation reporter, beta-gal luminescence; efflux-impaired pdr1/pdr3 knockout yeast; score 100 = 6 SD above DMSO; activity score, % at 12 µM; 0.02% of 300,000 active; AID 1875;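 active = lowest replicate activity score at least 50, where 100 means six control SD above control mean; inconclusive = lowest score under 50 but half or more replicates reach 50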;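 note: yeast exposed to compound for 9 h at 30 °C; higher score means more reporter readthrough which indicates perturbed polyadenylation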
Pemphigus Ab inh = human desmoglein-3 autoantibody binding inhibition; DSG3-coupled beads, scFv-anti-DSG3-GFP binding, flow cytometry; active compounds read low; binding (percent of control), % at 10 µM; 0.48% of 310,000 active;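 active = binding more than 3 SD below its plate's average and above zero; inconclusive = below that plate limit but binding exactly zero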;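 note: hits lower antibody fragment binding to DSG3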
* hit, by the source's call; ? = inconclusive; nt = not tested or not shown.

SMILES	NALP3 yeast inh	NALP1 inh	Arrestin-AP2 inh	ALR inh	PolyA inhibitor	Pemphigus Ab inh
Cc1ccc(Cl)cc1NC(=O)CSc1sc2c(O)cc(=O)[nH]c2c1C#N	14.3	12.1	23.7	92.5*	-12.6	100.4
CCOc1ccc(C2NC(=O)C(C#N)=C(S)N2c2ccc(OC)cc2)cc1OC (stereo unspecified)	8.7	15.8	0.3	97.1*	-14.7	80.1
OC[C@H]1O[C@@H](Oc2ccc(O)cc2)[C@H](O)[C@@H](O)[C@@H]1O	nt	nt	7.4	nt	nt	105.6
CCn1c(C)nc2cc(C(=O)NNC(=O)CCC3CCCCC3)ccc21	1.1	5.8	-9.3	-1.1	3.0	62.6*
Cc1cc(N=Nc2ccccc2)c(NCC(O)C(O)C(O)CO)cc1C (stereo unspecified)	17.0	-8.2	-5.5	97.8*	-9.1	103.6
O=C(NCC(c1cccnc1)N1CCN(c2ccc(F)cc2)CC1)c1ccc(F)cc1 (stereo unspecified)	1.6	-11.6	18.8	97.9*	6.1	99.9
CN(CCO)c1ccc(C(C(=O)c2ccccc2)c2ccc(N(C)CCO)cc2)cc1	1.3	nt	0.1	90.7*	6.3	100.6
O=c1c2c([nH]c3ccccc13)CCCC2	19.6	0.7	10.0	-4.2	1.8	103.0
CCN1C(=O)C(=O)N(CC(=O)c2cc(C)n(C3CC3)c2C)C1=O	2.5	nt	7.1	89.1*	nt	90.2
Oc1c(Cl)cc(Cl)cc1CNc1nc2ccccc2[nH]1	0.2	3.3	-6.2	99.0*	18.9	96.8
O=C(CNC(=O)Cc1ccccc1)N=Nc1c(O)[nH]c2ccccc12	14.0	8.5	-0.7	-0.5	-15.7	nt
NC(=O)CN1C(=O)NC2(CCCc3ccccc32)C1=O (stereo unspecified)	14.7	44.9*	-9.3	-0.5	17.2	nt
COC(=O)C1=C(Nc2cc(Cl)cc(Cl)c2)CSC1	-2.8	nt	29.4	99.0*	1.4	94.8
Nc1c(/C=C2/C=CC(=O)C(O)=C2)c(=O)nc2sc(CC(=O)N3CCCCC3)nn12	-0.3	-8.8	32.6	99.2*	5.4	101.2
Cc1[nH]n(-c2ccccc2)c(=O)c1C(C[N+](=O)[O-])c1ccc(Cl)cc1 (stereo unspecified)	17.4	107.8*	-2.6	nt	-109.7	105.6
CCC1(C)OC(=O)N2CCc3c(C)[nH]c4c(C)ccc(c34)C21C (stereo unspecified)	8.3	30.7	0.1	98.4*	-21.9	100.0
COc1cc(NC(=O)CNC(=O)Cn2c(C)cc3ccccc3c2=O)cc(OC)c1OC	7.6	11.5	-5.2	nt	5.7	nt
CC(C)NC(=O)c1cc2cc([N+](=O)[O-])ccc2s1	22.4	4.2	3.6	-12.7	-21.6	nt
Cc1nc(SCC(=O)NCCc2ccccc2)n[nH]1	-8.5	5.4	3.1	-12.7	-13.9	93.6
C#CCOCCOCCOCCNc1nc(N2CCN(C(=O)[C@H](CCC(=O)O)n3cc([C@@H](N)[C@H](C)CC)nn3)CC2)nc(N2CCN(C(=O)[C@H](CCCCN)n3cc([C@@H](N)CC(N)=O)nn3)CC2)n1	9.8	nt	-8.6	nt	nt	102.4
COC(=O)c1ccc(NC2c3ncccc3C(=O)N2Cc2cccs2)cc1 (stereo unspecified)	20.2	3.6	44.6	-15.2	13.0	95.5
Cc1ccccc1NCCC(=O)Nc1ccc(F)cc1	22.6	-3.4	-7.6	99.0*	4.5	114.1
CCOc1cccc(/C=N/Nc2nc(N3CCCC3)nc(N3CCCC3)n2)c1O	14.2	nt	6.5	-13.0	4.1	88.3
N#C/C(=N/O)c1nc(-c2ccc(F)cc2)cs1	9.4	33.9	-12.3	98.0*	1.7	103.2
CC(=O)C1=C(C)NC(SCC(=O)c2ccc(Cl)cc2)=C(C#N)C1c1ccco1 (stereo unspecified)	23.1	-9.7	8.4	21.8	-6.5	95.7
SMILES	NALP3 yeast inh	NALP1 inh	Arrestin-AP2 inh	ALR inh	PolyA inhibitor	Pemphigus Ab inh
CC[N+]1(C)CCC(O)(c2ccc(OC)cc2)C(C(=O)c2ccc(OC)cc2)C1 (stereo unspecified)	nt	nt	16.0	nt	nt	nt
Oc1ccc(Cc2ccc(Cl)cc2)c(O)c1	-3.0	2.6	0.9	96.5*	-12.2	93.9
COc1ccc(NC2CCCN(C(=O)CCOc3ccccc3)C2)cc1 (stereo unspecified)	15.8	27.2	20.3	99.1*	-14.1	101.5
O=C(O)C1CCN(S(=O)(=O)c2ccc3[nH]ccc3c2)CC1	nt	nt	nt	nt	nt	104.6
C/C(=N\NC(=S)Nc1c(C)cccc1C)c1ccc(O)cc1	1.9	6.8	14.5	87.3*	1.5	93.5
Cc1ccc(-c2cn(-c3ccccc3F)c(=S)[nH]2)cc1	17.6	8.0	22.8	72.3	1.2	101.2
COCCn1c(SCC(=O)N2CCCC2)nnc1C(C)C	5.8	4.5	7.2	-4.0	2.8	94.9
COc1ccc(N2C(=O)CC(SCC(=O)O)C2=O)cc1 (stereo unspecified)	6.1	-1.0	9.3	-18.9	-12.8	99.3
